ChEMBL document CHEMBL1121464, “14-(Arylhydroxyamino)codeinones and derivatives as analgetics and antagonists” (1980)
“And” between values parts separate entries of the source, which are not always exact repeats. Identical values can stand only once. The source made the active and inactive calls.

Assays:
[1] = test system: Mus musculus; experiment: Tested for antagonistic activity using Straub tail test in mice at 20 mg/kg upon subcutaneous administration; assay type: functional; conditions: sc
[2] = species on record: Mus musculus; experiment: Maximum percent analgesia using tail flick test in mice; assay type: functional
In short: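 Young male Swiss mice (ca. 35 g) restrained in cylinders, with the tail exposed to 54 °C water. Reaction time (shorter of a pair) taken pre-dose and every 15 min to 2 h. Naive non-responders under 2.2 s excluded; 5 s cutoff. Dosed ip at 20 mg/kg in propylene glycol or water, 9–11 mice per group. […] Analgesia defined as PRT >2.6 s; the value is the peak percentage of analgesic mice at any time point.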

[3] = test system: Mus musculus; experiment: Tested for analgesic activity using writhing test in mice at 20 mg/kg upon subcutaneous administration; assay type: functional; conditions: sc
[4] = test system: Mus musculus; experiment: Tested for antagonistic activity using Straub tail test in mice at 20 mg/kg upon subcutaneous administration; Inactive; assay type: functional, organism-based; design: dose 20 mg/kg
[5] = test system: Mus musculus; experiment: Tested for analgesic activity using writhing test in mice at 20 mg/kg upon subcutaneous administration; Inactive; assay type: functional, organism-based; design: dose 20 mg/kg

| Structure (SMILES) | ED50 [1] | Analgesia [2] | ED50 [3] | ED50 [4] | ED50 [5] |
| --- | --- | --- | --- | --- | --- |
| COc1ccc2c3c1OC1C(=O)C=CC4(N(O)c5ccccc5)C(C2)N(C)CCC314 (centres undefined) | > 20 mg/kg | 20% | 1.45 mg/kg | – | – |
| COc1ccc2c3c1OC1C(=O)CCC4(Nc5ccc(F)cc5)C(C2)N(CC2CC2)CCC314 (centres undefined) | ~5 mg/kg | 32% | ~25 mg/kg | – | – |
| COc1ccc2c3c1OC1C(=O)CCC4(Nc5ccccc5)C(C2)N(C)CCC314 (centres undefined) | > 40 mg/kg | 10% | 1.04 mg/kg | – | – |
| COc1ccc2c3c1OC1C(=O)CCC4(Nc5ccccc5)C(C2)N(CC2CC2)CCC314 (centres undefined) | ~10.5 mg/kg | 10% | ~40 mg/kg | – | – |
| COc1ccc2c3c1OC1C(=O)CCC4(Nc5ccc(F)cc5)C(C2)N(C)CCC314 (centres undefined) | > 40 mg/kg | 10% | 0.76 mg/kg | – | – |
| CN1CC[C@]23c4c5ccc(O)c4O[C@H]2[C@@H](O)C=C[C@H]3[C@H]1C5 [MORPHINE] | – | 80% | 0.26 mg/kg | inactive | – |
| COc1ccc2c(c1O)C13CCN(CC4CC4)C(C2)C12C=CC(=O)C3ON2c1ccc(F)cc1 (centres undefined) | > 40 mg/kg | 20% | ~31 mg/kg | – | – |
| COc1ccc2c3c1OC1C(=O)C=CC4(N(O)c5ccc(F)cc5)C(C2)N(C)CCC314 (centres undefined) | > 40 mg/kg | 30% | 0.71 mg/kg | – | – |
| COc1ccc2c3c1OC1C(=O)C=CC4(N(O)c5ccc(F)cc5)C(C2)N(CC2CC2)CCC314 (centres undefined) | 12 mg/kg | 32% | ~40 mg/kg | – | – |
| COc1ccc2c(c1O)C13CCN(C)C(C2)C12C=CC(=O)C3ON2c1ccccc1 (centres undefined) | > 40 mg/kg | 50% | 1.87 mg/kg | – | – |
| COc1ccc2c(c1O)C13CCN(C)C(C2)C12C=CC(=O)C3ON2c1ccc(F)cc1 (centres undefined) | > 40 mg/kg | 90% | 2.53 mg/kg | – | – |
| C=CCN1CC[C@]23c4c5ccc(O)c4O[C@H]2C(=O)CC[C@@]3(O)[C@H]1C5 [NALOXONE] | – | 32% | – | – | inactive |
| COc1ccc2c3c1OC1C(=O)C=CC4(N(O)c5ccccc5)C(C2)N(CC2CC2)CCC314 (centres undefined) | ~7 mg/kg | 32% | > 40 mg/kg | – | – |
| COc1ccc2c(c1O)C13CCN(CC4CC4)C(C2)C12C=CC(=O)C3ON2c1ccccc1 (centres undefined) | > 40 mg/kg | 20% | > 40 mg/kg | – | – |
| COc1ccc2c3c1OC1C(=O)C=CC4(NO)C(C2)N(C)CCC314 (centres undefined) | > 20 mg/kg | 10% and 20% | 5 mg/kg | – | – |
